# Data: ChEMBL document CHEMBL1124629, “Syntheses and biological activities of 13-substituted avermectin aglycons” (J Med Chem, 1989)
# Columns and labels:
# Tetranychus urticae [1] = assay: Antiparasitic activity against two-spotted spider mite Tetranychus urticae on bean plants; assay type: functional
# Method in brief: (§1)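 Two-spotted spider mite (Tetranychus urticae) infesting bean plants treated with test compound.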
# [2] = Displacement of ivermectin from avermectin receptor of Caenorhabditis elegans
# Method in brief: (§2)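 Competitive binding with [22,23-3H2]ivermectin as radioligand, displaced from an avermectin receptor preparation derived from the free-living nematode Caenorhabditis elegans.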
# Spodoptera eridania [3] = assay: Antiparasitic activity against southern army worm Spodoptera eridania; assay type: functional
# Method in brief: (§3)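 Neonate southern armyworm (Spodoptera eridania) larvae placed on bean leaves treated with test compound.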
# [4] = test system: Trichostrongylus colubriformis; assay: Antiparasitic activity against sheep parasite Trichostrongylus colubriformis; assay type: functional
# Method in brief: (§4)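 Sheep nematode Trichostrongylus colubriformis tested in vivo in a gerbil infection model.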
# [5] = test system: Trichostrongylus colubriformis; assay: Antiparasitic activity against sheep parasite Trichostrongylus colubriformis; details: in gerbil
# Spodoptera eridania [6] = assay: Antiparasitic activity against Southern army worm; assay type: functional; method in brief: as §3
# [7] = test system: Trichostrongylus colubriformis; assay: Antiparasitic activity against Trichostrongylus colubriformis; assay type: functional; method in brief: as §4
# Tetranychus urticae [8] = assay: Antiparasitic activity against Tetranychus urticae; assay type: functional; method in brief: as §1
# [9] = Binding radioligand; set-up: species or system Caenorhabditis elegans; method in brief: as §2
Molecule,ED90 (Tetranychus urticae [1]) [p.p.m.],Ki [2] [nM],ED90 (Spodoptera eridania [3]) [p.p.m.],ED90 [4] [mg/kg],ED90 [5] [mg/kg],ED90 (Spodoptera eridania [6]) [p.p.m.],ED90 [7] [mg/kg],ED90 (Tetranychus urticae [8]) [p.p.m.],Ki [9] [nM]
CC[C@H](C)[C@H]1O[C@]2(CC[C@@H]1C)C[C@@H]1C[C@@H](C/C=C(\C)[C@@H](O)[C@@H](C)/C=C/C=C3\CO[C@@H]4[C@H](O)C(C)=C[C@@H](C(=O)O1)[C@]34O)O2 [IVM AGLYCONE],0.5,6.4,>6.25,–,–,–,–,–,–
IVERMECTIN [listing 1 of 2 here],0.05,–,8,0.05,–,–,–,–,–
CC[C@H](C)[C@H]1O[C@]2(CC[C@@H]1C)C[C@@H]1C[C@@H](C/C=C(\C)[C@H](O)[C@@H](C)/C=C/C=C3\CO[C@@H]4[C@H](O)C(C)=C[C@@H](C(=O)O1)[C@]34O)O2,0.05,2,>8,–,< 0.5,–,–,–,–
CC[C@H](C)[C@H]1O[C@]2(CC[C@@H]1C)C[C@@H]1C[C@@H](C/C=C(C)/C=C(C)\C=C\C=C3/CO[C@@H]4[C@H](O)C(C)=C[C@@H](C(=O)O1)[C@]34O)O2,>6.25,0.8,>1,–,> 2.5,–,–,–,–
CC[C@H](C)[C@H]1O[C@]2(CC[C@@H]1C)C[C@@H]1C[C@@H](C/C=C(\C)C(=O)[C@@H](C)/C=C/C=C3\CO[C@@H]4[C@H](O)C(C)=C[C@@H](C(=O)O1)[C@]34O)O2,–,0.6,–,–,–,>0.5,0.5,6.25,–
CC[C@H](C)[C@H]1O[C@]2(CC[C@@H]1C)C[C@@H]1C[C@@H](C/C=C(\C)[C@@H](OCOCCOC)[C@@H](C)/C=C/C=C3\CO[C@@H]4[C@H](O)C(C)=C[C@@H](C(=O)O1)[C@]34O)O2,–,2.7,–,–,–,<1,> 0.1,0.05,–
CC[C@H](C)[C@H]1O[C@]2(CC[C@@H]1C)C[C@@H]1C[C@@H](C/C=C(\C)[C@@H](N)[C@@H](C)/C=C/C=C3\CO[C@@H]4[C@H](O)C(C)=C[C@@H](C(=O)O1)[C@]34O)O2,>0.1,> 100,>1,–,0.5,–,–,–,–
CC[C@H](C)[C@H]1O[C@]2(CC[C@@H]1C)C[C@@H]1C[C@@H](C/C=C(\C)[C@@H](Cl)[C@@H](C)/C=C/C=C3\CO[C@@H]4[C@H](O)C(C)=C[C@@H](C(=O)O1)[C@]34O)O2,–,–,–,–,–,<1,< 0.1,>0.1,–
CC[C@H](C)[C@H]1O[C@]2(CC[C@@H]1C)C[C@@H]1C[C@@H](CC(O)/C(C)=C\[C@@H](C)/C=C/C=C3\CO[C@@H]4[C@H](O)C(C)=C[C@@H](C(=O)O1)[C@]34O)O2 (some centres not stated),>6.25,–,–,–,–,–,–,–,> 100
CC[C@H](C)[C@H]1O[C@]2(CC[C@@H]1C)C[C@@H]1C[C@@H](C/C=C(C)/C(=N\OC)[C@@H](C)/C=C/C=C3\CO[C@@H]4[C@H](O)C(C)=C[C@@H](C(=O)O1)[C@]34O)O2,0.05,–,0.5,–,< 0.1,–,–,–,0.3
CC[C@H](C)[C@H]1O[C@]2(CC[C@@H]1C)C[C@@H]1C[C@@H](C/C=C(\C)[C@H](Cl)[C@@H](C)/C=C/C=C3\CO[C@@H]4[C@H](O)C(C)=C[C@@H](C(=O)O1)[C@]34O)O2,–,1,–,–,–,0.5,0.1,0.25,–
CC[C@H](C)[C@H]1O[C@]2(CC[C@@H]1C)C[C@@H]1C[C@@H](C/C=C(\C)[C@H](F)[C@@H](C)/C=C/C=C3\CO[C@@H]4[C@H](O)C(C)=C[C@@H](C(=O)O1)[C@]34O)O2,0.01,0.3,0.5,–,< 0.1,–,–,–,–
CC[C@H](C)[C@H]1O[C@]2(CC[C@@H]1C)C[C@@H]1C[C@@H](C/C=C(\C)[C@H](I)[C@@H](C)/C=C/C=C3\CO[C@@H]4[C@H](O)C(C)=C[C@@H](C(=O)O1)[C@]34O)O2,–,2.4,–,–,–,–,0.5,1.25,–
IVERMECTIN [listing 2 of 2 here],–,–,–,–,–,–,–,–,0.3
CC[C@H](C)[C@H]1O[C@]2(CC[C@@H]1C)C[C@@H]1C[C@@H](C/C=C(\C)[C@H](OCOCCOC)[C@@H](C)/C=C/C=C3\CO[C@@H]4[C@H](O)C(C)=C[C@@H](C(=O)O1)[C@]34O)O2,–,2.9,–,–,–,>0.25,< 0.1,0.01,–
CC[C@H](C)[C@H]1O[C@]2(CC[C@@H]1C)C[C@@H]1C[C@@H](C/C=C(\C)[C@@H](F)[C@@H](C)/C=C/C=C3\CO[C@@H]4[C@H](O)C(C)=C[C@@H](C(=O)O1)[C@]34O)O2,0.05,0.2,>0.5,–,< 0.1,–,–,–,–
CC[C@H](C)[C@H]1O[C@]2(CC[C@@H]1C)C[C@@H]1C[C@@H](CC(N(C)C(C)=O)/C(C)=C\[C@@H](C)/C=C/C=C3\CO[C@@H]4[C@H](O)C(C)=C[C@@H](C(=O)O1)[C@]34O)O2 (some centres not stated),>6.25,–,–,–,> 2.5,–,–,–,> 100
CC[C@H](C)[C@H]1O[C@]2(CC[C@@H]1C)C[C@@H]1C[C@@H](C/C=C(\C)[C@@H](OC)[C@@H](C)/C=C/C=C3\CO[C@@H]4[C@H](O)C(C)=C[C@@H](C(=O)O1)[C@]34O)O2,1,0.6,–,–,0.5,–,–,–,–
CC[C@H](C)[C@H]1O[C@]2(CC[C@@H]1C)C[C@@H]1C[C@@H](C/C=C(\C)C[C@@H](C)/C=C/C=C3\CO[C@@H]4[C@H](O)C(C)=C[C@@H](C(=O)O1)[C@]34O)O2,0.05,0.9,0.5,–,0.06,–,–,–,–
CC[C@H](C)[C@H]1O[C@]2(C=C[C@@H]1C)C[C@@H]1C[C@@H](C/C=C(\C)[C@@H](O[C@H]3C[C@H](OC)[C@@H](O[C@H]4C[C@H](OC)[C@@H](O)[C@H](C)O4)[C@H](C)O3)[C@@H](C)/C=C/C=C3\CO[C@@H]4[C@H](O)C(C)=C[C@@H](C(=O)O1)[C@]34O)O2 [ABAMECTIN COMPONENT B1A],0.05,–,8,–,0.03,–,–,–,0.1
CC[C@H](C)[C@H]1O[C@]2(CC[C@@H]1C)C[C@@H]1C[C@@H](CC(N3CCOCC3)/C(C)=C\[C@@H](C)/C=C/C=C3\CO[C@@H]4[C@H](O)C(C)=C[C@@H](C(=O)O1)[C@]34O)O2 (some centres not stated),6.25,> 100,–,–,> 2.5,–,–,–,–
